Data set [1] concerns Jurkat. Briefly: Percent Inhibition of Ca+2 influx in jurkat T cells at 50 uM concentration. In kind it is functional. The settings on record: Homo sapiens. In a few lines:
(§1)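 Jurkat cells loaded with 2 μM Fluo-3 AM plus Pluronic F127 for 1 h at room temperature, washed, resuspended in HBSS with 10 mM HEPES pH 7.5. 4 × 10^6 cells per cuvette equilibrated to 37 °C; compound added 80 s before TCR cross-linking with 2 μg mouse anti-human CD3. Cytoplasmic calcium followed by fluorescence over time; EC50 from percent of control fluorescence at six doses.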

A short description of data set [2]: Inhibition of IL-2 production in CD4+T cells. In kind it is functional, cell-based. The settings on record: Homo sapiens, CD4+ T cell. Summed up: (§2)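 Purified human CD4+ T cells (5 × 10^4/well) in RPMI 1640 with 1% FBS. Compound diluted from DMSO stock, preincubated 1 h at 37 °C. Cells activated with 0.12 ng/well anti-CD3, 100 ng/well anti-CD28 and anti-mouse IgG magnetic beads, then incubated overnight at 37 °C, 5% CO2. Secreted IL-2 in supernatant measured by ELISA.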

In data set [3] the test system is Jurkat. The data set can be described thus: Percent inhibition of Ca+2 influx in jurkat T cells at 50 uM concentration. In kind it is functional. Conditions: Homo sapiens. Summed up:
as §1

For a further data set, the species on record is Homo sapiens. The data set can be described thus: Percent permeated in 3 hours in Caco-2 model. It counts as ADME, organism-based. Conditions: caco-2, 3 h. In a few lines: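 Caco-2 monolayers on collagen-coated polycarbonate filters, grown up to 25 days (passages 23–50). Cells equilibrated in HBSS pH 7.4 for 30 min at 37 °C. Drug applied apically at 0.01–0.1 mM final in HBSS at 37 °C, 5% CO2. Basolateral samples taken at intervals; cumulative amount plotted against time. Mannitol used to check monolayer integrity; mass balance >90%; at least triplicates.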
On the technique in general: Caco-2 cells form a polarised layer with tight junctions and transporters.

Data set [4] can be described thus: Inhibition of proliferation of CD4+T cells. It counts as functional, cell-based. The settings on record: Homo sapiens, CD4+ T cell. In a few lines: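 Human CD4+ T cells, 5 × 10^4/well, preincubated with compound for 1 h at 37 °C. Stimulated with anti-CD3, anti-CD28 and anti-mouse IgG beads. Pulsed 48 h after activation with 0.5 μCi/well [3H]-thymidine, incubated a further 18 h at 37 °C, harvested, and incorporated radioactivity counted.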

For data set [5], the target named is Tyrosine-protein kinase Lck (Homo sapiens, UniProt P06239). The data set can be described thus: Binding affinity for p56lck SH2 domain site.
Sequence of Tyrosine-protein kinase Lck (P06239 whole entry, the tested form may be a part): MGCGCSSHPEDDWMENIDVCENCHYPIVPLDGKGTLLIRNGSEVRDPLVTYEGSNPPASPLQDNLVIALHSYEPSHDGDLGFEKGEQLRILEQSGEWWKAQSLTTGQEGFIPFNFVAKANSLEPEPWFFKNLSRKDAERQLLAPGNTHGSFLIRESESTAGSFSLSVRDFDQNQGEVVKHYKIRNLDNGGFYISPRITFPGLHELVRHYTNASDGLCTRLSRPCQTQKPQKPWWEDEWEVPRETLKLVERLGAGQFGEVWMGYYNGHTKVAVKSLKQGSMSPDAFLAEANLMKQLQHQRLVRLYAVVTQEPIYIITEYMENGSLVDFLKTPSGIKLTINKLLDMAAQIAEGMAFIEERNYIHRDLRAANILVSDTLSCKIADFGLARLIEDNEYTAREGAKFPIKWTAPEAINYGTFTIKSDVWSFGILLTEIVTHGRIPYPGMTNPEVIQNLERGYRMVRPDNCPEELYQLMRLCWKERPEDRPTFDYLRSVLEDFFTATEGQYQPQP
A short description of data set [6]: Inhibition of IL-2 production from CD4+T cells. It counts as functional, cell-based. The settings on record: Homo sapiens, CD4+ T cell. In a few lines: as §2
The test system of data set [7] is Jurkat. The data set can be described thus: Inhibition of Ca+2 influx in jurkat T cells. In kind it is functional, cell-based. The settings on record: Homo sapiens. In a few lines: as §1

A word on the inhibition: it is the share of the control response that was lost under treatment. For orientation: EC50 means the concentration giving half of the maximal effect. A low value points to higher potency in that assay. For the molecule `COc1ccc(Cn2ccc(C)c(NC(=O)[C@@H](Cc3ccc(C(C)(C)C(=O)O)cc3)NC(=O)C(C)(C)c3ccc4ccccc4c3)c2=O)cc1`, the inhibition at 50 µM is 57% in the data set on Jurkat [1] and 29% in the data set on Jurkat [3]. Further, the results for the EC50 in data set [2] and in data set [4] were 11.3 µM and 16.6 µM, respectively. In the data set filed under Homo sapiens, this molecule returned a Permeated of 16%.

As usually defined, the Kd is the free concentration of one partner at which half of the binding sites on the other are occupied at equilibrium, for simple one-to-one binding. Lower therefore signals tighter binding. In turn, `COc1ccc(Cn2cccc(NC(=O)C(Cc3ccc(CC(=O)O)cc3)NC(=O)Cc3cccc4ccccc34)c2=O)cc1` (centres undefined) had a Permeated in the data set filed under Homo sapiens of 1.3%. In data set [5], this molecule returned a Kd of 23 µM.

As for `COc1ccc(Cn2ccc(C)c(NC(=O)[C@H](Cc3ccc(C(C)(C)C(=O)O)cc3)NC(=O)C(C)(C)c3ccc4ccccc4c3)c2=O)cc1`, the EC50 was determined as 9.4 µM in data set [6], 10.1 µM with Jurkat [7] and 8.7 µM in data set [4]. This molecule had a Permeated in the data set listed under Homo sapiens of 21%.

Regarding `COc1ccc(CNC(=O)[C@H](CCC(=O)O)NC(=O)[C@H](Cc2ccc(CC(=O)O)cc2)NC(=O)Cc2cccc3ccccc23)cc1`, the EC50 in the data set with Jurkat [7] was greater than 100 µM. Also, the Permeated in the data set filed under Homo sapiens came to 0.3%.

In the data set listed under Homo sapiens, `COc1ccc(Cn2ccc(C)c(NC(=O)C(Cc3ccc(CC(=O)O)cc3)NC(C)=O)c2=O)cc1` (centres undefined) had a Permeated of 0.4%. Moreover, binding in data set [5] was characterised by a dissociation constant (Kd) of 7 µM.

Molecule `COc1ccc(Cn2ccc(C)c(NC(=O)C(Cc3ccc(CC(=O)O)cc3)NC(=O)Cc3cccc4ccccc34)c2=O)cc1` (centres undefined) came in with an EC50 in the data set on Jurkat [7] greater than 100 µM. The Permeated in the data set filed under Homo sapiens is on record as 0.3%. Moreover, binding in data set [5] was put at a Kd of 1.3 µM.

As to `COc1ccc(Cn2ccc(C)c(NC(=O)C(Cc3ccc(C(C)(C)C(=O)O)cc3)NC(=O)Cc3cccc4ccccc34)c2=O)cc1` (racemic), the EC50 with Jurkat [7] is 51 µM. This molecule gave a Permeated in the data set filed under Homo sapiens of 0.4%. The Kd in data set [5] stood at 1.2 µM.

Consider `COc1ccc(Cn2ccc(C)c(NC(=O)C(Cc3ccc(C(C)(C)C(=O)O)cc3)NC(=O)Cc3ccc4ccccc4c3)c2=O)cc1` (racemic), for which the EC50 with Jurkat [7] stood at 30.5 µM. The molecule also returned a Permeated in the data set filed under Homo sapiens of 0.6%. This molecule registered a dissociation constant (Kd) in data set [5] of 0.28 µM.

The values are drawn from ChEMBL document CHEMBL1134536, “Nonpeptidic, monocharged, cell permeable ligands for the p56lck SH2 domain” (J Med Chem, 2001).
